The test system of series [1] is L1210. The series is described as follows: Inhibition of L1210 lymphoid leukemia cells 48 hr after administration (length of preincubation=0 hr). The class given is functional, cell-based. The conditions noted are these: Mus musculus. An outline of the steps:
(§1)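 L1210 cells (2×10^4/well) exposed continuously to serially diluted compound in Fischer's medium with 10% horse serum for up to 72 h. Viable cells were counted by Trypan blue exclusion at 24, 48 and 72 h. IC50 is the concentration giving 50% growth inhibition, estimated from response curves of three separate experiments.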

The nature of series [2]: Half life in human plasma. The class given is ADME. An outline of the steps:
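Compound ([…]) incubated in 1 mL fresh human plasma at 37 °C against a buffer reference; hydrolysis followed by change in absorption at 325 nm (ϵ 1.55). Initial concentration about 2 × 10^-4 M; apparent first-order kinetics, with the pseudo-first-order rate constant given by k = 0.693/t1/2.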

The subject of series [3] is L1210. In words: Inhibition of L1210 lymphoid leukemia cells 72 hr after administration (length of preincubation=0 hr). The series is classed as functional, cell-based. Conditions: Mus musculus. The gist of the method: as §1
Series [4] deals with L1210. In words: Inhibition of L1210 lymphoid leukemia cells 24 hr after administration (length of preincubation=0 hr). The class given is functional, cell-based. Conditions: Mus musculus. An outline of the steps: as §1

On to `CC(C)C[C@H](NC(=O)[C@H](N)C(C)C)C(=O)N[C@@H](CCCCN)C(=O)N(C)c1ccn([C@@H]2O[C@H](CO)[C@@H](O)[C@@H]2O)c(=O)n1.N=C(N)c1ccc(CS(=O)(=O)F)cc1`, for which the values for the IC50 with L1210 [1], with L1210 [3] and in the series on L1210 [4] were 5 nM, 10 nM and 1000 nM, respectively. In series [2], this molecule showed a half-life of 5.5 h.
Regarding `Nc1ccn([C@@H]2O[C@H](CO)[C@@H](O)[C@@H]2O)c(=O)n1` [CYTARABINE], the IC50 in the series on L1210 [1] was found to be 10 nM; in the series on L1210 [3] it was 10 nM; in the series with L1210 [4] it was 100 nM.

Broadly, the IC50 is the concentration that gives 50% inhibition. A higher IC50 goes with weaker potency in that assay. Broadly, the half-life is the time in which the quantity being followed falls by half. Low values mean fast loss, high ones slow loss.

For the origin of these results see ChEMBL document CHEMBL1126194, “Synthesis and functional evaluation of a peptide derivative of 1-beta-D-arabinofuranosylcytosine” (J Med Chem, 1992).
